Laboratory results published in ChEMBL document CHEMBL1131380, “Clarification of the binding mode of teleocidin and benzolactams to the Cys2 domain of protein kinase Cdelta by synthesis of hydrophobically modified, teleocidin-mimicking benzolactams and computational docking simulation” (J Med Chem, 1998).

What was measured:
[1] = target: Protein kinase C delta type (Homo sapiens, UniProt Q05655); assay: Displacement of [3H]PDBu from recombinant Protein kinase C delta
Method in brief: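 Competitive binding of [3H]PDBu (Kd 2.9 nM) to recombinant PKCδ. Ki derived from the IC50 of the binding curve. Number of repetitions given per compound.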

HL-60 [2] = assay: Effective concentration against monocytes of HL-60 cells growth inhibition; type: functional, cell-based; conditions: Homo sapiens
Method in brief: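 HL-60 cells grown in RPMI1640 with 5% FBS (not delipidized), penicillin G and streptomycin, at 37 °C in humidified 5% CO2. Compounds taken from 2 mM ethanol stocks, with final ethanol below 0.5%. Cells seeded at about 8 × 10⁴ cells/mL and counted after 4 days. EC50 for growth inhibition.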

HL-60 [3] = assay: Effective concentration against HL-60 cell differentiation; type: functional, cell-based; conditions: Homo sapiens

Chain of Protein kinase C delta type (Q05655 whole entry): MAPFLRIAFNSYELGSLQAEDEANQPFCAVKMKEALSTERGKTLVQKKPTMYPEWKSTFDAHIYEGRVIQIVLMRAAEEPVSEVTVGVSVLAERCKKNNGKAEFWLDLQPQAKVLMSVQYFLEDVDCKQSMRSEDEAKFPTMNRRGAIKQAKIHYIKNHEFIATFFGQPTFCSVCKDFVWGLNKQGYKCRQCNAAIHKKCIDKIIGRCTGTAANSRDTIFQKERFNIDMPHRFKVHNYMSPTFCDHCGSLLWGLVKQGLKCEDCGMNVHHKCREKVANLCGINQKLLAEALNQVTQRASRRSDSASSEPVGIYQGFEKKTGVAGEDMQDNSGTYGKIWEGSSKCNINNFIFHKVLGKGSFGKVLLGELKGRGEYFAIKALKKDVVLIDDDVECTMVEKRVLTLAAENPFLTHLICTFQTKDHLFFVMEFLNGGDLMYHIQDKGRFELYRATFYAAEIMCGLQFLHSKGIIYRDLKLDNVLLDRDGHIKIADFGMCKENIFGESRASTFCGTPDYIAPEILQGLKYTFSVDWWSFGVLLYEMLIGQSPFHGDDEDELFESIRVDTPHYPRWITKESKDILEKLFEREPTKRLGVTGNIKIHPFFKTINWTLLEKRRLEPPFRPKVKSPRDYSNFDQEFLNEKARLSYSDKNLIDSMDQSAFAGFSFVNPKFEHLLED

| Structure (SMILES) | Ki [1] | EC50 (HL-60 [2]) | EC50 (HL-60 [3]) |
| --- | --- | --- | --- |
| C=C[C@@]1(C)CC[C@](C)(C(C)C)c2cc3c4c(c[nH]c4c21)C[C@@H](CO)NC(=O)[C@H](C(C)C)N3C | 0.32 nM | 5 nM |  |
| CCCCCCCCCCc1ccc2c(c1)N(C)[C@@H](C(C)C)C(=O)N[C@H](CO)C2 | 5.9 nM |  |  |
| CCCCCCCCCCC1C(=O)N[C@H](CO)Cc2ccccc2N1C (stereo partly drawn) | 3 nM |  | 200 nM |
| CC(C)[C@H]1C(=O)N[C@H](CO)Cc2cc3c(cc2N1C)C1(CCCCC1)CCC3 | 19 nM |  | 70 nM |
| CC(C)[C@H]1C(=O)N[C@H](CO)Cc2ccccc2N1C | 1700 nM | > 1000 nM |  |
| CC(C)[C@H]1C(=O)N[C@H](CO)Cc2cc3c(cc2N1C)C(C)(C)CCC3(C)C | 5100 nM |  |  |
| CC(C)[C@H]1C(=O)N[C@H](CO)Cc2cc3c(cc2N1C)C1(CCC3)CCC(C)(C)CC1 | 14 nM |  | 20 nM |
| CC(C)[C@H]1C(=O)N[C@H](CO)Cc2cc3c(cc2N1C)CCCC3(C)C | 1700 nM |  | 7000 nM |
| CC(C)[C@H]1C(=O)N[C@H](CO)Cc2cc3c(cc2N1C)C(C)(C)CCC3 | 65 nM |  |  |
| CCCCCCCCCCc1ccc2c(c1)C[C@@H](CO)NC(=O)[C@H](C(C)C)N2C | 32 nM |  |  |
| CC(C)[C@H]1C(=O)N[C@H](CO)Cc2c[nH]c3cccc(c23)N1C [INDOLACTUM] | 80 nM | 5 nM |  |
